This is a sample that favours compounds with a hit; in the whole collection about 1.6% have one here.
PAD4 FP inh – PAD4 (human) enzyme inhibition; Q9UM07; recombinant PAD4, RCA probe fluorescence polarization; inhibition, % at 6.36 µM; actives 0.41% (n = 330,000); AID 485272;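 active = percent inhibition above a cutoff equal to the mean of all tested compounds plus 3 SD, cut at about 15% in these data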
UCH37 inh – inhibitors of human deubiquitinating enzyme UCH37. purified proteasome/UCH37, Ub-AMC cleavage fluorescence. inhibition, % (test concentration not listed). actives 0.33% (n = 330,000);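 active = mean inhibition over replicate wells above about 20%, limit read from the data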
Target sequence (Q9Y5K5 whole entry, looked up): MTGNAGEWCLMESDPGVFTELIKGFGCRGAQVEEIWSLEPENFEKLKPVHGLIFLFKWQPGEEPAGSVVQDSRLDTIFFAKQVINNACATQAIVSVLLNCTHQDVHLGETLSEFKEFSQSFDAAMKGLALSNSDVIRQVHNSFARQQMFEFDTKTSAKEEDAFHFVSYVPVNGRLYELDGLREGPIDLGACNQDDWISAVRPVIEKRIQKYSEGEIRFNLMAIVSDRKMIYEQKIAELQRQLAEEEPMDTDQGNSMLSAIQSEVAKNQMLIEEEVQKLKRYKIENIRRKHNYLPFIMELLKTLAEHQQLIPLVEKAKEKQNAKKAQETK
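assay system = human UCH37 enzyme supplied as purified proteasome complex | amount = proteasome at 0.15 nM in the dispensed enzyme solution | schedule = 30 min compound-proteasome preincubation then 25 min substrate reaction, room temperature | measured by = fluorescence, ex 355 nm, em 460 nm | benchmarks = no-proteasome wells (full inhibition) and compound-free wells (no inhibition)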
Fh CTSL1 inh – blocks F. hepatica cathepsin L1 in PFM18AAP counter-screen; recombinant F. hepatica cathepsin L1, Z-Leu-Arg-MCA fluorescence; inhibition, % at 5.96 µM; actives 0.49% (n = 300,000); AID 1906;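 active = inhibition above the mean of all tested compounds plus 3 SD, set per screening campaign, cut at about 17% in these data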
TDP2 inh – TDP2 (human) inhibition, absorbance primary screen; O95551; recombinant TDP2, T5PNP hydrolysis, p-nitrophenol absorbance 415 nm; inhibition, % at 12.8 µM; actives 0.34% (n = 370,000);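 active = inhibition above the mean of all tested compounds plus 3 SD, set per campaign, cut at about 25% in these data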
Target sequence (O95551 whole entry, looked up): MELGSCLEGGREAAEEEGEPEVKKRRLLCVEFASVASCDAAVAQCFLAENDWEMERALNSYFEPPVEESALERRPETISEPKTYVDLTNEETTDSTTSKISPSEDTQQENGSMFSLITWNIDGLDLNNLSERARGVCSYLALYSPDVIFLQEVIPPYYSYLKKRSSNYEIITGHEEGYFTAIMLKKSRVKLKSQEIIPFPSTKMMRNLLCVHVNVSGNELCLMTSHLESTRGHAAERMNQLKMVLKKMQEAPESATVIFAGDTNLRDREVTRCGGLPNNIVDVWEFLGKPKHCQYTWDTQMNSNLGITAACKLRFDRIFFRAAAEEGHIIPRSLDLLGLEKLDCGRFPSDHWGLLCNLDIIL
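test system = human TDP2 enzyme | input = TDP2 enzyme at 120 nM final | medium = 50 mM Tris-HCl pH 7.5 with Mg2+, KCl, DTT, BSA | also added = T5PNP substrate, 5 mM | times = 2 h at 37 °C | technique = epi absorbance | benchmarks = high control without enzyme, low control DMSO plus TDP2 | replication = each compound tested once, singlicate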
GSTO1 inh – blocks human GSTO1 in RBBP9 counter-screen; P78417; recombinant GSTO1, activity-based probe fluorescence polarization; inhibition, % at 5.96 µM; actives 1.1% (n = 300,000); AID 1974;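 active = inhibition above the campaign mean inhibition plus 3 SD, cut at about 35% in these data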
HKDC1 inhibitor – HKDC1 (human) hexokinase inhibition. actives 0.16% (n = 340,000). recombinant HKDC1, G6PDH/diaphorase resazurin coupled fluorescence. AID 493160. Q2TB90. inhibition, % at 20 µM;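 active = inhibition above about 35% when tested at 20 µM, limit read from the data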
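Test system: recombinant HKDC1 (HK5) hexokinase enzyme, produced in-house / Doses: 20 µM test compound, 1% DMSO / Timing: 90 min, room temperature / Detection: G6PDH/diaphorase-coupled fluorescence, 1 mM NADP, 100 µM resazurin, 525/613 nm / Control set: DMSO wells with and without enzyme mix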
HKDC1 act conf2 – HKDC1 (human) activation, single-dose confirmed; shares compounds with HKDC1 inhibitor; recombinant HKDC1, G6PDH/diaphorase resazurin fluorescence; stronger effect = lower value; inhibition, % at 20 µM; actives 14% (n = 740); AID 504708;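 active = inhibition at or below a set negative limit, negative inhibition meaning the enzyme was activated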
A number is an active result; 0 = inactive; - = no result given.

SMILES	PAD4 FP inh	UCH37 inh	Fh CTSL1 inh	TDP2 inh	GSTO1 inh	HKDC1 inhibitor	HKDC1 act conf2
O=C1C(Cl)=C(N2CCCCC2)C(=O)N1c1ccccc1Cl	0	0	0	0	0	0	-
O=C(O)CCCN1C(=O)/C(=C\c2ccco2)SC1=S	-	0	-	0	-	0	-
Cc1ccc(S(=O)(=O)N2CCN(C(=O)CN3C(=O)NC4(CCCCC4)C3=O)CC2)c(C)c1	0	0	0	0	0	38	0
Cc1nonc1C(=O)N/N=C/c1ccc(O)cc1O	0	-	0	0	0	0	-34
O=c1c(=Cc2cccc3ccccc23)sc2ncnn12	-	0	-	-	-	-	-
Cc1cccc(NCC(=O)NN=Cc2c[nH]c3ccccc23)c1	-	0	-	-	-	-	-
O=C1C2C3C=CC(C4CC34)C2C(=O)N1N=Cc1c[nH]c2ccccc12 (centres undefined)	-	0	-	-	-	-	-
Cc1nc(Cl)c(C(=O)NCc2ccccc2)c(C)c1Cl	0	0	0	0	0	0	-
CC(=NNC(=O)CNC(=O)c1ccco1)c1ccc(Cl)cc1	-	0	-	-	-	-	-
CCC(CO)Oc1cc(NCc2ccccc2)c2ncn(C(C)C)c2c1 (centres undefined)	0	0	-	0	-	0	-
C/C(=N\NC(=O)c1ccccc1O)C1C(=O)c2ccccc2C1=O	0	-	0	0	0	0	-
O=c1nc2sc(=Cc3ccc(-c4ccccc4[N+](=O)[O-])o3)c(=O)n2nc1-c1ccccc1	-	0	-	-	-	-	-
CN(C)S(=O)(=O)c1cccc(NC(=S)Nc2cc(Cl)cc(Cl)c2)c1	0	0	0	0	0	0	-
C=CC1=C(C(=O)O)N2C(=O)C(NC(=O)Cc3ccccc3)C2SC1 (centres undefined)	0	0	0	0	0	40	0
COc1ccc(C(=O)NN=Cc2cccc3cccnc23)cc1	-	0	-	-	-	-	-
Nc1nc(Cl)c(N)c(NCC2(CO)CC(CCc3ccccc3)C2)n1 (centres undefined)	-	-	-	0	-	42	0
Cc1ccc(-n2c(N)c(C#N)c(-c3ccccc3)c(C#N)c2=O)cc1	0	0	0	0	0	0	-
COc1cccc(NC(=O)Nc2cccc(C(=O)O)c2)c1	0	0	0	0	0	0	-
Cc1ccc2nc(N(CCN(C)C)C(=O)c3cc(Cl)sc3Cl)sc2c1	0	0	0	0	0	0	-
CCOC(=O)NC(=O)/C(C#N)=C\Nc1ccc(Cl)cc1Cl	0	0	0	0	0	0	-
Cc1ccc(C(=O)ON=Cc2c(N3CCOCC3)n(C)c3ccccc23)cc1	-	0	-	-	-	-	-
COc1ccc(CNC(=O)CC(C)=NNC(=O)COc2ccc(C)cc2Br)cc1	-	0	-	-	-	-	-
CC(=NNC(=O)CNC(=O)c1ccncc1)c1ccc(C)cc1	-	0	-	-	-	-	-
Cc1cccc(-n2cnc(C(=O)NN=Cc3ccc(Br)cc3)c2)n1	-	0	-	-	-	-	-
COc1ccc(C=Nn2cnc3c(sc(=S)n3-c3ccccc3)c2=O)cc1	-	0	-	-	-	-	-
SMILES	PAD4 FP inh	UCH37 inh	Fh CTSL1 inh	TDP2 inh	GSTO1 inh	HKDC1 inhibitor	HKDC1 act conf2
CCC(=O)N1CCN(c2nc(CC)nc3sc4c(c23)CCCC4)CC1	0	0	0	0	0	0	-
CC(C)C[C@H](NC(=O)OC(C)(C)C)C(=O)NN=CC1=Cc2ccccc2OC1C (some centres undefined)	-	0	-	-	-	-	-
O=c1[nH][nH]c(C(F)(F)F)c1C=NN1CCOCC1	-	0	-	-	-	-	-
CC(=NNC(=S)Nc1ccccc1)c1ccccn1	-	-	-	0	-	-	-
CNc1oc(C)nc1S(=O)(=O)c1ccc(C)cc1	0	0	0	0	0	0	-
Cc1ccc(C)c(S(=O)(=O)Nc2cc(SCC(=O)O)c(O)c3ccccc23)c1	33	23	0	-	87	63	0
CC1(C)Cc2c(c(N3CCOCC3)nc3sc4c(NCC5CCCO5)nnnc4c23)CS1 (centres undefined)	0	0	0	0	0	45	0
COc1ccc(C(=O)/C=C/c2ccc(OC)cc2OC)c(O)c1	0	0	0	0	0	0	-
COc1ccc(C(=O)NN=C(C)CC(=O)Nc2ccc(N(C)C)cc2)c(OC)c1	-	0	-	-	-	-	-
CCCN(CCC)c1nc(N(CCC)CCC)[nH]c(=O)n1	0	0	0	0	0	0	-
CC(=O)ON=C(C)c1ncc(C(F)(F)F)cc1N1CCOCC1	-	0	-	-	-	-	-
Cc1ccc(C(C(=O)NC(C)(C)C)N(CCCN2CCOCC2)C(=O)c2ccc(-c3ccccc3)[nH]2)o1 (centres undefined)	0	0	0	0	0	0	-
S=C(NN=Cc1ccc(Br)cc1)N1CCCCC1	-	0	-	-	-	-	-
N#Cc1ccc(CSc2nnc(NC(=O)c3ccc4ncsc4c3)s2)cc1	0	0	0	0	0	51	0
COc1cc(N=c2ssnc2Cl)cc(OC)c1	0	0	0	0	0	0	0
CCC1=NN2C(=N)/C(=C\c3ccc(OCc4cc(=O)n5nc(CC)sc5n4)c(OC)c3)C(=O)N=C2S1	-	0	-	0	-	0	0
O=c1c2ccccc2nc(/C=C/c2cccnc2)n1Cc1ccccc1	-	0	-	0	-	81	0
Cn1c(SSc2ccc(-c3cccnc3)n2C)ccc1-c1cccnc1	-	0	-	0	-	0	-248
[S-]c1nnc(-c2ccc(Br)cc2)n1-c1ccccc1.[Zn+2]	0	0	0	0	0	49	0
O=NNc1nc2ccccc2n1Cc1ccccc1	0	0	0	0	0	0	-44
O=C(Nc1ccc(F)cc1)C(=O)c1c(O)[nH]c2ccc([N+](=O)[O-])cc12	0	0	0	-	0	42	0
CC(=O)n1cc(N(C(=O)CCl)c2ccc(C)cc2)c2ccccc21	0	0	0	0	70	41	0
COc1ccc(C(=O)NN=C(C)CC(=O)NC2CCCCC2)c(OC)c1	-	0	-	-	-	-	-
C=CC(=O)N1C/C(=C/c2ccccc2)C(=O)/C(=C\c2ccccc2)C1	-	-	-	0	-	38	0
CCOC(=O)C(C#N)=c1sc(=C2C=Cc3ccccc3N2CC)c(=O)n1CC	-	0	-	-	-	-	-
CC(=O)c1cccc(Nc2nc(N3CCOCC3)nc(N3CCOCC3)n2)c1	0	0	0	0	0	0	-
O=C(COc1ccccc1/C=C\c1[nH]c(=O)[nH]c(=O)c1[N+](=O)[O-])Nc1ccccc1	0	0	0	0	0	40	0
CCn1c(SCC(=O)NCc2ccco2)nc2ccccc2c1=O	0	0	0	0	0	0	-
C=CCNC(=S)N/N=C(\C)c1ccccn1	0	-	0	0	0	0	0
N=c1oc2ccccc2cc1C(=O)NN=Cc1ccccc1	-	0	-	-	-	-	-
